Experiment [1] concerns the target Vitamin K-dependent protein C (Homo sapiens, UniProt P04070). As to the kind of experiment: Inhibition of human activated Protein C using Mes-DArg-Pro-Arg-AMC as substrate by Dixon plot analysis. The method, boiled down:
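Human aPC, 293 pM final. Run at room temperature in 50 mM Tris·HCl pH 8.0 with 154 mM NaCl. Substrate Mes-DArg-Pro-Arg-AMC, KM 26 μM. Fluorescence was read at ex 355 / em 460 nm, with reaction started by enzyme. Ki came from Dixon plots, mean of at least two measurements.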

Experiment [2] addresses T1, Plasminogen (Homo sapiens, UniProt P00747). In words: Inhibition of human plasmin using Mes-DSer(Bzl)-Phe-Arg-AMC as substrate by Dixon plot analysis.
Target sequence in this assay (P00747 97-580 limits assumed): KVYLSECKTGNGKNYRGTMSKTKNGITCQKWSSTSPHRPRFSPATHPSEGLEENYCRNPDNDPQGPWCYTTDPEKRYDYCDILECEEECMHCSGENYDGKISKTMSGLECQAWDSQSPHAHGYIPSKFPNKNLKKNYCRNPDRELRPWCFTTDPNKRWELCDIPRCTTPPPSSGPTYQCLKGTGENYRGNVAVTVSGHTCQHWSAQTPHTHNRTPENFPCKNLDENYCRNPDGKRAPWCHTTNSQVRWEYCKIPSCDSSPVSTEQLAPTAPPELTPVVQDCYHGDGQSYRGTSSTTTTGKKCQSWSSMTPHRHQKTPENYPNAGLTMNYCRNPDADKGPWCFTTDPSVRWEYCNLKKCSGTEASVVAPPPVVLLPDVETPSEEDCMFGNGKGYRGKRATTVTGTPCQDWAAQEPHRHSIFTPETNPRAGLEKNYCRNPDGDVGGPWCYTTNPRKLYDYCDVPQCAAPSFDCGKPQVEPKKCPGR
Target sequence in this assay (P00747 581-810 limits assumed): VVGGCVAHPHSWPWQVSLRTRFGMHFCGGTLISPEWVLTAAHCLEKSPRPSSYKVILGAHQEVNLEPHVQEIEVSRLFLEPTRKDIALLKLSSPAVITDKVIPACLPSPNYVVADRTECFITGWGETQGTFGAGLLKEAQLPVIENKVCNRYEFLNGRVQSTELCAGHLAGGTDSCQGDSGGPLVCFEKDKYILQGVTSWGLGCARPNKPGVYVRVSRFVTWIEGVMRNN
Experiment [3] concerns the target Trypsin (Sus scrofa, UniProt P00761). In words: Inhibition of porcine trypsin using Mes-DArg-Gly-Arg-AMC as substrate by Dixon plot analysis. The method, boiled down:
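Porcine trypsin, 30 pM final, with substrate Mes-DArg-Gly-Arg-AMC (KM 8.3 μM). Buffer was 50 mM Tris·HCl pH 8.0 containing 154 mM NaCl, at room temperature. Reaction was started by enzyme and fluorescence read at ex 355 / em 460 nm. Ki was obtained from Dixon plots, mean of at least two measurements.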

In experiment [4] the target is Plasma kallikrein (Homo sapiens, UniProt P03952). In words: Inhibition of human plasma kallikrein using Mes-DArg-Pro-Arg-AMC as substrate by Dixon plot analysis. The method, boiled down: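 Human plasma kallikrein (112 pM final) was assayed at room temperature in Tris·HCl 50 mM pH 8.0 with NaCl 154 mM. Mes-DArg-Pro-Arg-AMC served as substrate (KM 39 μM). Fluorescence was read at ex 355 / em 460 nm, with reactions started by enzyme.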
Chain of Plasma kallikrein (P03952 20-390 limits assumed): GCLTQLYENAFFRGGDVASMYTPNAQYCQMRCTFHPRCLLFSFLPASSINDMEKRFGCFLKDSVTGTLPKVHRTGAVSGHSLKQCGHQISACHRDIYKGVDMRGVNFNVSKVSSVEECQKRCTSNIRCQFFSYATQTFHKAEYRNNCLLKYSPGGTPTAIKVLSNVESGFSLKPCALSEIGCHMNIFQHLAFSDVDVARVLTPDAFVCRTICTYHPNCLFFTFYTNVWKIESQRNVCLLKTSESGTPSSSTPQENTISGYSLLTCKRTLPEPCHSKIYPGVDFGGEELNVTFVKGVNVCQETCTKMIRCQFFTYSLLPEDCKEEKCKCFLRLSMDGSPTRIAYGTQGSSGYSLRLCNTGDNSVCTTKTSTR
Chain of Plasma kallikrein (P03952 391-638 limits assumed): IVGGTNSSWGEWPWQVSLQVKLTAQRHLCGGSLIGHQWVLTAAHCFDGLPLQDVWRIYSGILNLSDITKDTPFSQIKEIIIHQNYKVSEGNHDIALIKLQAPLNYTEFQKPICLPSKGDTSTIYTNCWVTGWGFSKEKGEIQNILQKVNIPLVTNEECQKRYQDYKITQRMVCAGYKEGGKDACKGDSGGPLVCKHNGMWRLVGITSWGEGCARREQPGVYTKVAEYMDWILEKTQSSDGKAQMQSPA

Experiment [5] has as its target Prothrombin (Bos taurus, UniProt P00735). As to the kind of experiment: Inhibition of bovine thrombin using Tos-Gly-Pro-Arg-AMC as substrate by Dixon plot analysis. The procedure, abridged: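 Bovine thrombin at 31 pM in assay, KM 5.4 μM for the substrate. Run at room temperature in 50 mM Tris·HCl pH 8.0 with 154 mM NaCl. Fluorescence read at ex 355 / em 460 nm, reaction started by enzyme addition. Ki from Dixon plots, average of at least two measurements.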

Experiment [6] deals with Coagulation factor X (Homo sapiens, UniProt P00742). In words: Inhibition of human f10a using Mes-DArg-Pro-Arg-AMC as substrate by Dixon plot analysis. The method, boiled down:
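Human factor Xa, 97 pM in assay, in 50 mM Tris·HCl pH 8.0 with 154 mM NaCl at room temperature. Fluorogenic substrate Mes-DArg-Pro-Arg-AMC (KM 28 μM), read at ex 355 / em 460 nm after starting with enzyme. Ki was taken from Dixon plots and averaged over at least two measurements.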

Experiment [7] concerns Plasma. As to the kind of experiment: Antifibrinolytic activity in human plasma assessed as inhibition of tPA-induced plasmin formation after 40 mins. Format: functional, cell-free. The procedure, abridged: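 Citrated human plasma at 37 °C with CaCl2 (12.5 mM in assay), tissue factor (stock 1/500 in assay) and tPA (12.3 nM in assay). Inhibitor dilutions, from 10 mM DMSO stocks diluted in 0.9% NaCl, were preincubated 5 min at 37 °C with these reagents, then started with prewarmed plasma. OD405 was read over 40 min.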

For experiment [8], the target named is T1, Plasminogen. As to the kind of experiment: Binding affinity to human plasmin assessed as slow binding constant in presence of Mes-DArg-Phe-Arg-AMC after 20 mins by Dixon plot analysis.
Target sequence in this assay (P00747 97-580 limits assumed): as the sequence (P00747 97-580 limits assumed) above
Target sequence in this assay (P00747 581-810 limits assumed): as the sequence (P00747 581-810 limits assumed) above
The target of experiment [9] is T1, Plasminogen. In words: Inhibition of human plasmin.
Target sequence in this assay (P00747 whole entry, looked up): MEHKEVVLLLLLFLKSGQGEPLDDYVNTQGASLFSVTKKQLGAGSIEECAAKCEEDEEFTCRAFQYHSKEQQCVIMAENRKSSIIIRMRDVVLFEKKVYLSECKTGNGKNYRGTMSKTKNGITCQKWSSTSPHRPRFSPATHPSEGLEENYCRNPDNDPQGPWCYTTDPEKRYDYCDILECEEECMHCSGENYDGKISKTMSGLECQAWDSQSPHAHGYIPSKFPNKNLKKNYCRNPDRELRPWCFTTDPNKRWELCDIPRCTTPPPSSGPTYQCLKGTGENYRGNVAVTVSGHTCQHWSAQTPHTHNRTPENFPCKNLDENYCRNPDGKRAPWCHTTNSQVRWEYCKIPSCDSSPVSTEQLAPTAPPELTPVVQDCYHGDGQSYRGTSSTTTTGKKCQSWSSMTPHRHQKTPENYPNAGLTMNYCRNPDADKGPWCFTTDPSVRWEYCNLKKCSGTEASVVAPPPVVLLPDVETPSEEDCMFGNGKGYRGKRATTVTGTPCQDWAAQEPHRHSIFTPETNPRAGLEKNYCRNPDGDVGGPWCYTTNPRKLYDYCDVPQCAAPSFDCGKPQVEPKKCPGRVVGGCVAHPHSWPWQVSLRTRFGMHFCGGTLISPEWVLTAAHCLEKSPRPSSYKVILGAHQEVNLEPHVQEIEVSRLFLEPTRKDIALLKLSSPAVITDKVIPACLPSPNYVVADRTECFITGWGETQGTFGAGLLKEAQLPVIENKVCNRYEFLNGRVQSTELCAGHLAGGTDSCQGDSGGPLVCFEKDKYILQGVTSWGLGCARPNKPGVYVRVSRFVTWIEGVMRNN

Chain of Trypsin (P00761 whole entry): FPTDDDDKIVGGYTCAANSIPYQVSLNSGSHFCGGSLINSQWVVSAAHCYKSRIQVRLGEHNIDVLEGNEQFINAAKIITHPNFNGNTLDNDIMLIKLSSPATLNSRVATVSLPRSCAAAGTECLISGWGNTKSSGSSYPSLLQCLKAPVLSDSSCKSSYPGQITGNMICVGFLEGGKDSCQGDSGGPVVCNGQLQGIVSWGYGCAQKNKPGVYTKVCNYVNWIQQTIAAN
Chain of Vitamin K-dependent protein C (P04070 43-197 limits assumed): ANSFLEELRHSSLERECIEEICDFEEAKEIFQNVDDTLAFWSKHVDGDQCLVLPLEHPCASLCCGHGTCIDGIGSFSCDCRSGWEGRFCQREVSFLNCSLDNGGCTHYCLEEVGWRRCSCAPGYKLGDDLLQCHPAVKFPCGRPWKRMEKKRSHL
Chain of Vitamin K-dependent protein C (P04070 212-461 limits assumed): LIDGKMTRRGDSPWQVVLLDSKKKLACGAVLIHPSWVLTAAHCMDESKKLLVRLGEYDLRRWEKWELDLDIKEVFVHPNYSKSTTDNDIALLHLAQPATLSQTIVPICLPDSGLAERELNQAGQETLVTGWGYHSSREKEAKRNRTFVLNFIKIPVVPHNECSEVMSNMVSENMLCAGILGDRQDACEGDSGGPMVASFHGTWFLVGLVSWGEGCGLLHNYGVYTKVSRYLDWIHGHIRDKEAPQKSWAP
Chain of Coagulation factor X (P00742 41-179 limits assumed): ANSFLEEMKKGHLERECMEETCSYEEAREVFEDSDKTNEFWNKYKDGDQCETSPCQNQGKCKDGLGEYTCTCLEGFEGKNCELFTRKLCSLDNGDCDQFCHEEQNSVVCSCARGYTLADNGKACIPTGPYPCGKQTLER
Chain of Coagulation factor X (P00742 235-488 limits assumed): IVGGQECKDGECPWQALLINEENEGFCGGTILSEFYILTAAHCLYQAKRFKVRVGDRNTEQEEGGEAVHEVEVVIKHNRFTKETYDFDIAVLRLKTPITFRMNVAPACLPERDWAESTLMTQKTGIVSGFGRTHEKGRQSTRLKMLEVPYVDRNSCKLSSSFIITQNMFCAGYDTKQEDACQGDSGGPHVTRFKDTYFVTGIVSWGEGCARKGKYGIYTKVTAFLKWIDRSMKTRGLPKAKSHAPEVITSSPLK

As to `NCc1ccc(CNC(=O)[C@@H]2Cc3ccc(cc3)NC(=O)CCN3CCN(CCC(=O)Nc4ccc(cc4)C[C@@H](NS(=O)(=O)Cc4ccccc4)C(=O)N2)CC3)cc1`, the inhibitory constant (Ki) (usually the equilibrium dissociation constant of an inhibitor or competing ligand from its target) in experiment [1] worked out at 32 µM; in experiment [2], 1.2 nM; in [3], 0.156 µM.

On to `N=C(N)c1ccc(CNC(=O)[C@@H]2Cc3ccc(cc3)NC(=O)CN3CCN(CC3)CC(=O)Nc3ccc(cc3)C[C@@H](N)C(=O)N2)cc1`, for which the inhibition constant (Ki) is 130 µM in experiment [1]; 66.3 nM in [2]; 9.09 µM in experiment [4]; 173 µM in experiment [5]; 114 µM in experiment [6].

In the case of `N=C(N)c1ccc(CNC(=O)[C@@H]2Cc3ccc(cc3)NC(=O)CCN3CCN(CCC(=O)Nc4ccc(cc4)C[C@@H](NC(=O)CCc4ccccc4)C(=O)N2)CC3)cc1`, the Ki in experiment [1] was determined as 28 µM; in experiment [2], 3.93 nM; in experiment [4], 7.41 µM; in experiment [5] it was 0.199 µM; in experiment [6], 16.1 µM; in experiment [3], 0.757 µM.

Turning to `N=C(N)NCCCCNC(=O)[C@@H]1Cc2ccc(cc2)NC(=O)CCN2CCN(CCC(=O)Nc3ccc(cc3)C[C@@H](NS(=O)(=O)NC3CCCCC3)C(=O)N1)CC2`, the inhibition constant Ki in experiment [1] was found to be 49.3 µM; in experiment [2], 3.7 nM; in experiment [4], 10.4 µM; in experiment [5], 1.71 µM; in experiment [6] it was 28.9 µM; in [3] it was 0.59 µM.

For `N=C(N)c1ccc(CNC(=O)[C@@H]2Cc3ccc(cc3)NC(=O)CN3CCN(CC3)CC(=O)Nc3ccc(cc3)C[C@@H](NC(=O)CCCc3ccccc3)C(=O)N2)cc1`, the Ki came to 47.1 µM in experiment [1]; 75.3 nM in experiment [2]; 12.6 µM in experiment [4]; 8.78 µM in experiment [5]; 20.5 µM in experiment [6]; 1.9 µM in [3].

For the molecule `N=C(N)c1ccc(CNC(=O)[C@@H]2Cc3ccc(cc3)NC(=O)CN3CCN(CC3)CC(=O)Nc3ccc(cc3)C[C@@H](NS(=O)(=O)NC3CCCCC3)C(=O)N2)cc1`, the Ki in experiment [1] is greater than 30 µM; in [8] it was 0.00042 µM; in experiment [5] it was 15.8 µM; in [3], 0.136 µM. In addition, in [7], the IC50 (as a rule, the concentration that inhibits the measured activity by half) worked out at 0.053 µM.

For the molecule `N=C(N)c1ccc(CNC(=O)[C@@H]2Cc3ccc(cc3)NC(=O)CCN3CCN(CCC(=O)Nc4ccc(cc4)C[C@@H](NS(=O)(=O)NC4CCCCC4)C(=O)N2)CC3)cc1`, the inhibitory constant (Ki) in experiment [1] was found to be 17 µM; in experiment [8] it was 0.00015 µM; in experiment [2], 0.13 nM; in experiment [3], 0.021 µM. Besides, in experiment [7], the IC50 was 0.055 µM.

Take `N=C(N)c1ccc(CNC(=O)[C@@H]2Cc3ccc(cc3)NC(=O)CN3CCN(CC3)CC(=O)Nc3ccc(cc3)C[C@@H](NC(=O)OCc3ccccc3)C(=O)N2)cc1`: the Ki in [1] came out at 93.4 µM; in experiment [2] it was 5.2 nM.

For `N=C(N)c1ccc(CNC(=O)[C@@H]2Cc3ccc(cc3)NC(=O)CCN3CCN(CCC(=O)Nc4ccc(cc4)C[C@@H](NC(=O)CCCc4ccccc4)C(=O)N2)CC3)cc1`, the Ki in experiment [1] turned out to be 39.7 µM; in experiment [2] it was 22.7 nM; in [4], 10.5 µM; in [5], 0.712 µM; in experiment [6], 11.5 µM; in [3], 1 µM.

Take `CN(C)S(=O)(=O)N[C@@H]1Cc2ccc(cc2)NC(=O)CN2CCN(CC2)CC(=O)Nc2ccc(cc2)C[C@@H](C(=O)NCc2ccc(C(=N)N)cc2)NC1=O`: the Ki in experiment [1] stood at 74.7 µM.

`CC(C)(C)OC(=O)N[C@@H]1Cc2ccc(cc2)NC(=O)CCN2CCN(CCC(=O)Nc3ccc(cc3)C[C@@H](C(=O)NCc3ccc(CN)cc3)NC1=O)CC2`: the inhibitory constant (Ki) is greater than 100 µM in experiment [1]; 19.7 nM in experiment [2]; greater than 100 µM in experiment [4]; 15.6 µM in [5]; greater than 100 µM in experiment [6]; 3.15 µM in experiment [3].

As to `N=C(N)c1ccc(CNC(=O)[C@@H]2Cc3ccc(cc3)NC(=O)CCN3CCN(CCC(=O)Nc4ccc(cc4)C[C@@H](NS(=O)(=O)c4ccccc4)C(=O)N2)CC3)cc1`, the inhibition constant (Ki) in experiment [1] is greater than 13 µM; in experiment [2], 0.07 nM; in [4], 0.8 µM; in [5], 42.7 µM; in experiment [6], greater than 13 µM; in experiment [3], 0.062 µM.

Regarding `N=C(N)c1ccc(CNC(=O)[C@@H]2Cc3ccc(cc3)NC(=O)CCN3CCN(CCC(=O)Nc4ccc(cc4)C[C@@H](NC=O)C(=O)N2)CC3)cc1`, the inhibition constant (Ki) in [1] was 62.9 µM; in experiment [2], 2.69 nM; in [4], 3.87 µM; in [5], greater than 100 µM; in experiment [6], greater than 100 µM; in experiment [3] it was 0.561 µM.

Take `COC(=O)N[C@@H]1Cc2ccc(cc2)NC(=O)CCN2CCN(CCC(=O)Nc3ccc(cc3)C[C@@H](C(=O)NCc3ccc(C(=N)N)cc3)NC1=O)CC2`: the Ki amounted to 51.5 µM in experiment [1]; 0.00085 µM in experiment [8]; 0.77 nM in experiment [2]; 7.25 µM in experiment [4]; 15.3 µM in experiment [5]; 50.7 µM in experiment [6]. For the same molecule, in [3], the affinity, expressed as Ki, was 0.109 µM.

`N=C(N)c1ccc(CNC(=O)[C@@H]2Cc3ccc(cc3)NC(=O)CCN3CCN(CCC(=O)Nc4ccc(cc4)C[C@@H](NC(=O)Cc4ccccc4)C(=O)N2)CC3)cc1` came in with an inhibitory constant (Ki) in experiment [1] of 96.5 µM.

On to `N=C(N)c1ccc(CNC(=O)[C@@H]2Cc3ccc(cc3)NC(=O)CCN3CCN(CCC(=O)Nc4ccc(cc4)C[C@@H](NC(=O)OCc4ccccc4)C(=O)N2)CC3)cc1`, for which the Ki in [1] was 46.5 µM; in experiment [3] it was 0.103 µM.

Consider `N=C(N)c1ccc(CNC(=O)[C@@H]2Cc3ccc(cc3)NC(=O)CCN3CCN(CCC(=O)Nc4ccc(cc4)C[C@@H](N)C(=O)N2)CC3)cc1`, for which, in [1], the affinity, expressed as Ki, was 106 µM.

Consider `N=C(N)c1ccc(CNC(=O)[C@@H]2Cc3ccc(cc3)NC(=O)CN3CCN(CC3)CC(=O)Nc3ccc(cc3)C[C@@H](NC(=O)Cc3ccccc3)C(=O)N2)cc1`, for which the Ki in experiment [1] turned out to be 212 µM; in experiment [2] it was 81.3 nM; in experiment [4], 7.27 µM; in [5], 72.2 µM; in [6] it was 202 µM.

With `NCc1ccc(CNC(=O)[C@@H]2Cc3ccc(cc3)NC(=O)CCN3CCN(CCC(=O)Nc4ccc(cc4)C[C@@H](NS(=O)(=O)NC4CCCCC4)C(=O)N2)CC3)cc1`, the inhibition constant (Ki) in [1] is greater than 100 µM; in [8] it was 0.00043 µM; in experiment [2] it was 0.52 nM; in [4], 43.2 µM; in experiment [5], 7.13 µM; in experiment [6], greater than 100 µM. In experiment [3], the inhibitory constant (Ki) was found to be 0.351 µM. Moreover, the concentration for half-maximal inhibition (IC50) in [7] worked out at 0.1 µM.

For `CC(C)(C)OC[C@@H](NS(=O)(=O)c1ccccc1)C(=O)NCC(=O)NCc1ccc(C(=N)N)cc1`, in experiment [9], the Ki is 24 µM.

As to `N=C(N)c1ccc(CNC(=O)[C@@H]2Cc3ccc(cc3)NC(=O)CN3CCN(CC3)CC(=O)Nc3ccc(cc3)C[C@@H](NS(=O)(=O)c3ccccc3)C(=O)N2)cc1`, the Ki in experiment [1] was greater than 30 µM; in experiment [2], 0.51 nM; in experiment [4] it was 0.54 µM; in experiment [5], 20.7 µM; in experiment [6], greater than 15 µM; in experiment [3], 0.501 µM.

Take `N=C(N)c1ccc(CNC(=O)[C@@H]2Cc3ccc(cc3)NC(=O)CN3CCN(CC3)CC(=O)Nc3ccc(cc3)C[C@@H](NC(=O)CCc3ccccc3)C(=O)N2)cc1`: the Ki in [1] is 42 µM; in experiment [2] it was 61.1 nM; in [4], 8.25 µM; in experiment [5], 8.79 µM; in experiment [6] it was 20.6 µM; in [3] it was 1.43 µM.

With `NCCCCNC(=O)[C@@H]1Cc2ccc(cc2)NC(=O)CCN2CCN(CCC(=O)Nc3ccc(cc3)C[C@@H](NS(=O)(=O)NC3CCCCC3)C(=O)N1)CC2`, the Ki was 85.9 µM in experiment [1]; 50.6 nM in experiment [2]; 64.4 µM in [4]; 21.9 µM in experiment [5]; 39.5 µM in experiment [6]; 6.2 µM in [3].

Regarding `CCCCS(=O)(=O)N[C@@H]1Cc2ccc(cc2)NC(=O)CCN2CCN(CCC(=O)Nc3ccc(cc3)C[C@@H](C(=O)NCc3ccc(C(=N)N)cc3)NC1=O)CC2`, the Ki in experiment [1] came to 4.28 µM; in experiment [2] it was 0.45 nM; in experiment [4], 0.701 µM; in experiment [5], 14.1 µM; in experiment [6], 34.4 µM; in experiment [3], 0.0137 µM.

The values are drawn from ChEMBL document CHEMBL4425109, “Optimization of Cyclic Plasmin Inhibitors: From Benzamidines to Benzylamines” (J Med Chem, 2016).
